Measured values of several laboratories.
Cell line: HepG2
Effect on: cell growth or viability

With `C=CCn1c(-c2ccc([N+](=O)[O-])cc2)nc2ccccc21` the IC50 was 36.8 µM (MTT).
For `CC(=O)Nc1cccc(-n2c(=O)n(C3CC3)c(=O)c3c(Nc4ccc(I)cc4F)n(C)c(=O)c(C)c32)c1`, the viability was 68% (resazurin; 6.25 nM, 72 h).
The IC50 of `Cc1ccc2nc(-c3cccnc3)[nH]c2c1` is reported as 68.4 µM (MTT; 48 h).
For `CCOC(=O)c1ccc(N2C(N)=C(C#N)C3(C(=O)Nc4ccccc43)C(C#N)=C2O)cc1` (stereo not drawn), the viability was 69.3% (MTT; 3.125 µM, 24 h).
With `COc1ccc(NC(=O)c2c(Nc3ccccc3)sc(C#N)c2NC(=O)CNc2ccc([N+](=O)[O-])cc2)cc1` the viability was 86.4% (SRB; 10 nM, 48 h).
The IC50 of `Clc1ccccc1-c1nc2ccccc2[nH]1` is reported as 31.5 µM (MTT; 48 h).
`CCOC(=O)c1ccc(-n2c(-c3ccc(C)cc3)cc(-c3ccc(O)cc3)c(C#N)c2=O)cc1` gave a viability of 50.4% (MTT; 12.5 µM, 24 h).
`COc1ccc(NCC(=O)Nc2c(C#N)sc(Nc3ccccc3)c2C(=O)Nc2ccc(OC)cc2)cc1` gave a viability of 97.2% (SRB; 1 nM, 48 h).
`CCOC(=O)c1ccc(NC(=O)C2=C3C(=Nc4ccccc43)NC2=O)cc1` gave a viability of 100% (MTT; 1.56 µM, 24 h).
`COc1ccc(NC(=O)c2c(Nc3ccccc3)sc(C#N)c2NC(=O)CNc2ccc(Cl)cc2)cc1` gave a viability of 33.2% (SRB; 10 µM, 48 h).
`O=[N+]([O-])c1ccc(-c2nc3ccccc3[nH]2)cc1` gave an IC50 of 21 µM (MTT; 48 h).
For `COc1ccc(NC(=O)c2c(Nc3ccccc3)sc(C(=O)NN=Cc3ccc(OC)c(O)c3)c2NC(C)=O)cc1`, the viability was 22.4% (SRB; 100 µM, 48 h).
With `CCOC(=O)c1ccc(-n2c(N)c(C#N)c(CC#N)c(C#N)c2=O)cc1` the viability was 71.8% (MTT; 6.25 µM, 24 h).
The viability of `COc1ccc(NC(=O)c2c(Nc3ccccc3)sc(C#N)c2NC(=O)CNc2ccccc2Cl)cc1` is reported as 101% (SRB; 1 nM, 48 h).
`CCOC(=O)c1ccc(-n2c(C)cc(C)c(C#N)c2=O)cc1` has a viability of 90.3% (MTT; 6.25 µM, 24 h).
